Measurements reported in ChEMBL document CHEMBL4765448, “Multiple biological active 4-aminopyrazoles containing trifluoromethyl and their 4-nitroso-precursors: Synthesis and evaluation” (Eur J Med Chem, 2020).
Values after ≈ are worked out from the molar mass of the structure shown. Active and inactive are the calls of the source. No cut-off for these calls is given here.

Key:
[1] = test system: Mycobacterium tuberculosis; test: Antitubercular activity against Mycobacterium tuberculosis H37Rv; assay type: functional
In short: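 Mycobacterium tuberculosis strain H37Rv; minimum inhibitory concentration (MIC) taken as the lowest level needed to inhibit bacterial growth; isoniazid and pyrazinamide served as reference drugs.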

Neisseria gonorrhoeae = test: Antibacterial activity against Neisseria gonorrhoeae; assay type: functional
Escherichia coli = test: Antibacterial activity against Escherichia coli; assay type: functional
Klebsiella pneumoniae = test: Antibacterial activity against Klebsiella pneumoniae; assay type: functional
Citrobacter braakii = test: Antibacterial activity against Citrobacter braakii; assay type: functional
Proteus vulgaris = test: Antibacterial activity against Proteus vulgaris; assay type: functional
Serratia marcescens = test: Antibacterial activity against Serratia marcescens; assay type: functional
Shigella flexneri = test: Antibacterial activity against Shigella flexneri; assay type: functional
Pseudomonas aeruginosa = test: Antibacterial activity against Pseudomonas aeruginosa; assay type: functional
Streptococcus pyogenes = test: Antibacterial activity against Streptococcus pyogenes; assay type: functional
Staphylococcus aureus = test: Antibacterial activity against Staphylococcus aureus; assay type: functional
Trichophyton rubrum = test: Antifungal activity against Trichophyton rubrum; assay type: functional
Nannizzia gypsea = test: Antifungal activity against Trichophyton gypseum; assay type: functional
Trichophyton tonsurans = test: Antifungal activity against Trichophyton tonsurans; assay type: functional
Trichophyton violaceum = test: Antifungal activity against Trichophyton violaceum; assay type: functional
[2] = test system: Trichophyton interdigitale; test: Antifungal activity against Trichophyton mentagrophytes var. interdigitale; assay type: functional
Epidermophyton floccosum = test: Antifungal activity against Epidermophyton floccosum; assay type: functional
Microsporum canis = test: Antifungal activity against Microsporum canis; assay type: functional
Candida albicans = test: Antifungal activity against Candida albicans; assay type: functional
[3] = Antioxidant activity assessed as trolox equivalent of ABTS radical scavenging activity measured after 1 hr by UV-vis spectrophotometric method; assay type: functional
In short: (§1)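 ABTS cation-radical decolorization was read spectrophotometrically as the fall in absorbance after 1 h. Trolox was the reference. TEAC was taken as the ratio of concentration-response slopes, test/Trolox, and IC50 was also derived. Data are mean ± SEM, n = 3.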

[4] = Antioxidant activity assessed as AAPH scavenging activity by measuring residual fluorescence at 10 uM measured at 1 min interval for 30 mins by ORAC fluorescein assay relative to control; assay type: functional
In short: (§2)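 ORAC-FL assay with fluorescein as the probe and AAPH as the peroxyl radical generator. The loss of fluorescence over time was followed, and the result is given as % fluorescence restored at 10 and 50 µM. Each value is the mean of two independent experiments.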

[5] = Antioxidant activity assessed as AAPH scavenging activity by measuring residual fluorescence at 50 uM measured at 1 min interval for 30 mins by ORAC fluorescein assay relative to control; assay type: functional; in short: as §2
Erythrocyte [6] = test: Antioxidant activity in human erythrocytes assessed as protection against AAPH-induced hemolysis at 50 uM preincubated for 20 mins followed by AAPH addition and measured after 2 hrs by spectrophotometric method relative to control; assay type: functional; conditions: time 140 min, 2.333 h
In short: (§3)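 Erythrocyte hemolysis assay with AAPH as the free-radical initiator, testing 50 and 400 µM. Results are expressed as relative protection of membranes against oxidative damage, each the mean of two independent experiments.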

Erythrocyte [7] = test: Antioxidant activity in human erythrocytes assessed as protection against AAPH-induced hemolysis at 400 uM preincubated for 20 mins followed by AAPH addition and measured after 2 hrs by spectrophotometric method relative to control; assay type: functional; conditions: time 140 min, 2.333 h; in short: as §3
HeLa = test: Cytotoxicity against human HeLa cells; assay type: functional, cell-based; conditions: for IC50: Homo sapiens, HeLa, read-out: IC50
NHDF = test: Cytotoxicity against HDF cells; assay type: cell-based, Homo sapiens
[8] = Selectivity index, ratio of IC50 for HDF cells to IC50 for human HeLa cells; assay type: toxicity; conditions: HDF cells versus HeLa cells, read-out: Ratio IC50
Rattus norvegicus [9] = test: Antiinflammatory activity in rat model of carrageenan-induced paw edema assessed as inhibition of hind paw swelling at 15 mg/kg, ip measured after 1 hr relative to control; assay type: functional
Rattus norvegicus [10] = test: Antiinflammatory activity in rat model of carrageenan-induced paw edema assessed as inhibition of hind paw swelling at 15 mg/kg, ip measured after 3 hrs relative to control; assay type: functional
Rattus norvegicus [11] = test: Analgesic activity in rat assessed as prolongation of latency period at 15 mg/kg, ip measured after 1 hr by hot-plate test relative to control; assay type: functional
In short: (§4)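 Hot-plate test in rats. Compounds were given by intraperitoneal injection. Latency was read at 1 h and, for some compounds, also at 2 h after dosing. Results are expressed as % prolongation of the latent period versus vehicle-treated control. Significance was given as p-values.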

Rattus norvegicus [12] = test: Antiinflammatory activity in rat model of carrageenan-induced paw edema assessed as inhibition of hind paw swelling at 15 mg/kg, ip measured after 5 hrs; assay type: functional, organism-based
[13] = Acute toxicity in mouse at 60 mg/kg, ip administered as single dose; assay type: organism-based; conditions: in vivo
In short: (§5)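 Mice, single intraperitoneal dose, following OECD Guideline for testing of chemicals; three mice per dose level; doses tested 10–300 mg/kg. Read-out is the number of survivors out of 3, used to estimate the expected LD50 range.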

Rattus norvegicus [14] = test: Antiinflammatory activity in rat model of carrageenan-induced paw edema assessed as inhibition of hind paw swelling at 10 mg/kg, ip measured after 1 hr relative to control; assay type: functional
Rattus norvegicus [15] = test: Antiinflammatory activity in rat model of carrageenan-induced paw edema assessed as inhibition of hind paw swelling at 10 mg/kg, ip measured after 3 hrs relative to control; assay type: functional
Rattus norvegicus [16] = test: Analgesic activity in rat assessed as prolongation of latency period at 10 mg/kg, ip measured after 1 hr by hot-plate test relative to control; assay type: functional; in short: as §4
[17] = Acute toxicity in mouse at 70 mg/kg, ip administered as single dose; assay type: organism-based; conditions: in vivo; in short: as §5
Rattus norvegicus [18] = test: Analgesic activity in rat assessed as prolongation of latency period at 25 mg/kg, ip measured after 1 hr by hot-plate test relative to control; assay type: functional, organism-based; in short: as §4
Rattus norvegicus [19] = test: Antiinflammatory activity in rat model of carrageenan-induced paw edema assessed as inhibition of hind paw swelling at 25 mg/kg, ip measured after 5 hrs; assay type: functional, organism-based
[20] = Acute toxicity in mouse at 300 mg/kg, ip administered as single dose; assay type: organism-based; conditions: in vivo; in short: as §5
[21] = Antioxidant activity assessed as ABTS radical scavenging activity measured after 1 hr by UV-vis spectrophotometric method; assay type: functional; in short: as §1
Rattus norvegicus [22] = test: Analgesic activity in rat assessed as prolongation of latency period at 15 mg/kg, ip measured after 2 hrs by hot-plate test relative to control; assay type: functional; in short: as §4
[23] = Acute toxicity in ip dosed mouse administered as single dose; assay type: organism-based; conditions: in vivo; in short: as §5

In the case of Cl.Cn1nc(C(F)(F)F)c(N)c1-c1ccccc1, the MIC [1] is reported as 12.5 µg/mL, the MIC (Neisseria gonorrhoeae) is reported as over 250 µg/mL and the MIC (Escherichia coli) is reported as over 250 µg/mL. For the same molecule, the MIC (Klebsiella pneumoniae) was over 250 µg/mL, the MIC (Citrobacter braakii) was over 250 µg/mL and the MIC (Proteus vulgaris) was over 250 µg/mL. The MIC (Serratia marcescens) was over 250 µg/mL, the MIC (Shigella flexneri) was over 250 µg/mL and the MIC (Pseudomonas aeruginosa) was over 250 µg/mL. For the same molecule, the MIC (Streptococcus pyogenes) was over 250 µg/mL, the MIC (Staphylococcus aureus) was over 250 µg/mL and the MIC (Trichophyton rubrum) was 200 µg/mL. For the same molecule, the MIC (Nannizzia gypsea) was over 200 µg/mL, the MIC (Trichophyton tonsurans) was over 200 µg/mL and the MIC (Trichophyton violaceum) was 200 µg/mL. It also gave an MIC [2] of over 200 µg/mL, an MIC (Epidermophyton floccosum) of 200 µg/mL and an MIC (Microsporum canis) of 200 µg/mL. The MIC (Candida albicans) was over 200 µg/mL, the Activity [3] was “inactive” and the Activity [4] was 38.2%. The Activity [5] was 79%, the “fold change (FC)” value (Erythrocyte [6]) was 1.19 and the “fold change (FC)” value (Erythrocyte [7]) was 1.11. The Activity (HeLa) was “Dose-dependent effect”, the IC50 (HeLa) was 0.074 µM and the IC50 (NHDF; nhdf) was “Not Active”. The selectivity ratio [8] was over 1350, the inhibition in vivo at 15 mg/kg (Rattus norvegicus [9]) was 54.3% and the inhibition in vivo at 15 mg/kg (Rattus norvegicus [10]) was 32.9%. For the same molecule, the Activity (Rattus norvegicus [11]) was 100.74%, the Activity (Rattus norvegicus [12]) was “Active” and the Activity [13] was “Non-Toxic”.

In the case of O=C(O)Cc1ccccc1Nc1c(Cl)cccc1Cl [DICLOFENAC], the inhibition in vivo at 10 mg/kg (Rattus norvegicus [14]) is reported as 53.9%, the inhibition in vivo at 10 mg/kg (Rattus norvegicus [15]) is reported as 61.8% and the Activity (Rattus norvegicus [16]) is reported as 57.1%. For the same molecule, the Activity [17] was “Non-Toxic”.

Molecule Cc1ccc(-c2c(N=O)c(C(F)(F)F)nn2-c2ccc(S(N)(=O)=O)cc2)cc1 has an MIC (Neisseria gonorrhoeae) of 31.2 µg/mL (≈ 76 µM), an MIC (Escherichia coli) of over 250 µg/mL and an MIC (Klebsiella pneumoniae) of over 250 µg/mL. The MIC (Citrobacter braakii) was over 250 µg/mL, the MIC (Proteus vulgaris) was over 250 µg/mL and the MIC (Serratia marcescens) was over 250 µg/mL. For the same molecule, the MIC (Shigella flexneri) was over 250 µg/mL, the MIC (Pseudomonas aeruginosa) was over 250 µg/mL and the MIC (Streptococcus pyogenes) was over 250 µg/mL. It also gave an MIC (Staphylococcus aureus) of over 250 µg/mL, an MIC (Trichophyton rubrum) of 200 µg/mL (≈ 487 µM) and an MIC (Nannizzia gypsea) of 200 µg/mL (≈ 487 µM). The MIC (Trichophyton tonsurans) was 200 µg/mL (≈ 487 µM), the MIC (Trichophyton violaceum) was over 200 µg/mL and the MIC [2] was 200 µg/mL (≈ 487 µM). For the same molecule, the MIC (Epidermophyton floccosum) was 200 µg/mL (≈ 487 µM), the MIC (Microsporum canis) was 200 µg/mL (≈ 487 µM) and the MIC (Candida albicans) was over 200 µg/mL. The Activity (Rattus norvegicus [18]) was “inactive”, the Activity (Rattus norvegicus [19]) was “inactive” and the Activity [20] was “Non-Toxic”.

With Cc1ccc(C2=NN(c3ccc(S(N)(=O)=O)cc3)C(O)(C(F)(F)F)/C2=N/O)cc1 (stereo not given) the Activity [3] was 0.48 equiv, the IC50 [21] was 45.3 µM and the Activity [4] was 38.5%. For the same molecule, the Activity [5] was 59.4%, the “fold change (FC)” value (Erythrocyte [6]) was 1.09 and the “fold change (FC)” value (Erythrocyte [7]) was 1.08. The Activity (HeLa) was “Dose-dependent effect”, the IC50 (HeLa) was 7.23 µM and the IC50 (NHDF; Homo sapiens, NHDF, read-out: IC50) was 99.3 µM. For the same molecule, the selectivity ratio [8] was 13.7, the inhibition (Rattus norvegicus [9]) was “inactive” and the inhibition (Rattus norvegicus [10]) was “inactive”. The Activity (Rattus norvegicus [11]) was 58.9%, the Activity (Rattus norvegicus [22]) was 96.55% and the Activity (Rattus norvegicus [12]) was “Active”. The Activity [20] was “Non-Toxic” and the LD50 [23] was over 300 mg/kg.
